# Compound activity: PubChem, Johns Hopkins Ion Channel Center
# KCNK3 block – human KCNK3 channel inhibition, primary screen | O14649 | B-score at 10 µM | 0.84% of 340,000 active | CHO-KCNK3 thallium flux, FluxOR fluorescence; hits give low values | AID 602410;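 active = B-score under library mean minus 4 SD, starting fluorescence ratio at most library mean plus 5 SD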;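 note: more negative B-score means stronger inhibition of thallium flux through KCNK3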
# KCNK9 block – blocks the human KCNK9 two-pore domain potassium channel. Q9NPC2. HEK293 KCNK9, FluxOR thallium flux fluorescence; hits give low values. B-score at 10 µM. 1.2% of 310,000 active. AID 488922;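 active = ratio B-score over 3 SD below the library mean, with starting fluorescence within 5 SD of its mean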;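 note: negative B-score means less thallium flux so channel inhibition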
# Kir21 inh – inhibitors of mouse Kir2.1 inward-rectifier potassium channel. P35561. HEK293-Kir2.1, FluxOR thallium flux fluorescence; hits give low values. B-score at 10 µM. 0.85% of 310,000 active;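 active = fluorescence ratio B-score at or below minus 3 SD of library scores, with starting-brightness B-score within 2 SD, cut at about -4.2 in these data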;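 note: channel flux triggered by added potassium and thallium sulfate stimulus; B-score of peak minus minimum fluorescence over baseline after thallium stimulus; more negative B-score means stronger Kir2.1 block with less thallium influx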
# Target sequence (P35561 whole entry, looked up): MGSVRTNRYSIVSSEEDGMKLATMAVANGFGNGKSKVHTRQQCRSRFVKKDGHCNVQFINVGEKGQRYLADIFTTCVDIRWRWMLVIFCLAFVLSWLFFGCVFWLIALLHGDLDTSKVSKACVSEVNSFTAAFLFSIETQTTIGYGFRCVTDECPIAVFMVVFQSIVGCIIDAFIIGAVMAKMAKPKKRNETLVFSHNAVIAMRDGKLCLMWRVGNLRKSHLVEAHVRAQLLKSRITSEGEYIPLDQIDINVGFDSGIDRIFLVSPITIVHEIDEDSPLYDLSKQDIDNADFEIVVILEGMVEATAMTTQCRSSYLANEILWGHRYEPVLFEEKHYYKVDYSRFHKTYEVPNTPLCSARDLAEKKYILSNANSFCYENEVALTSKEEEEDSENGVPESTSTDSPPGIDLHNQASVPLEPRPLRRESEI
# KCNQ1 pot – human KCNQ1 channel potentiation or activation; P51787; CHO-K1 KCNQ1, thallium flux FluxOR fluorescence; hits give high values; B-score at 10 µM; 0.35% of 310,000 active; AID 2648;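 active = fluorescence ratio B-score, a plate-corrected score, at least three library SD, with initial intensity B-score within 5 SD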
#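 Assay system: CHO-K1 cells stably expressing KCNQ1; Medium: assay buffer with matched DMSO; Also added: K+/Tl+ depolarizing stimulus; Dosing: single dose; Timing: dye 90 min, compound 20 min, room temperature; Measured by: kinetic FluxOR thallium fluorescence, 10-s 1-Hz baseline, 110-s post-stimulus read; Read-out: peak-minus-minimum fluorescence over initial fluorescence, negative-control normalized, B-scored.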
# KCNQ1 inh – blocks the human KCNQ1 potassium channel; P51787; CHO-K1 KCNQ1, FluxOR thallium flux fluorescence; hits give high values; B-score at 10 µM; 1.3% of 310,000 active;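 active = compounds whose thallium flux B-score, printed positive for inhibition, exceeds three library SD while starting fluorescence stays within three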;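 note: channel opened by potassium depolarization with thallium stimulus after 20 min compound exposure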
# hERG rescue – shields human hERG channel from block by proarrhythmic agents | CHO-hERG, FluxOR thallium flux, dofetilide IC70 present | activation (rescue from dofetilide block), less the hit threshold, % at 10 µM | 0.51% of 310,000 active | AID 1511;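 active = activation above the mean of controls blocked by dofetilide plus 5 SD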;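 note: thallium influx through hERG after potassium depolarization seen as dye fluorescence rise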
# * marks the source's active call; other numbers are inactive results; i = inactive; x = no result given. A selection: hits, their analogues and other compounds. The true share with any hit is near 3.7%.
SMILES,KCNK3 block,KCNK9 block,Kir21 inh,KCNQ1 pot,KCNQ1 inh,hERG rescue
O=C(OCC(=O)N1N=C(c2ccc(Cl)cc2)CC1c1ccco1)c1cncc(Br)c1 (stereo unspecified),i,x,x,x,x,x
CCOC(=O)C1=C(COC(=O)c2ccc(OC)c(S(=O)(=O)N3CCOCC3)c2)NC(=O)NC1C (stereo unspecified),i,x,x,x,x,x
CC(=O)Nc1ccc(/C=N/N2C(=O)NC(C)(c3ccc(OC(F)F)cc3)C2=O)cc1 (stereo unspecified),i,i,0.93,34*,i,-10
Cc1ccccc1NS(=O)(=O)c1ccc(C(=O)NN2CCCCC2)cc1,i,i,0.96,i,i,-7
N#CCc1ccccc1C(=O)OCC(=O)N(Cc1ccccc1)Cc1ccccc1,-9.4*,x,x,x,x,x
COc1ccc2nc(NC(=O)c3ccccc3O)sc2c1,i,i,-0.11,i,i,-9
CC1(C)NC(C(=O)O)Cc2c1[nH]c1ccccc21 (stereo unspecified),i,i,-1.1,i,i,-6
N#CCCC(CCC#N)(CCC#N)c1cc[n+](CCc2ccccn2)cc1,i,i,-0.34,i,i,-1
COC(=O)C1=C(C)N=C2SC(C#N)=C(N)N2C1c1cccc(OC)c1 (stereo unspecified),i,i,2.1,i,i,-11
COc1ccc(CNCCC(c2ccc(F)cc2)c2ccc(OC)cc2)cc1 (stereo unspecified),i,i,-8.9*,i,7*,-22
O=C1C=C(O)C(n2cncn2)C(c2ccc(F)cc2)C1 (stereo unspecified),i,i,0.91,i,i,5.2*
CC[n+]1c(/C=C/Nc2ccccc2)oc2ccccc21,i,i,-1.8,i,i,-9
CCSc1nsc(NC(=O)Nc2ccccc2F)n1,i,i,-0.48,i,i,-7
CCCn1nc(NC(=O)c2cccs2)c2cc3cc(C)ccc3nc21,i,-7.1*,0.46,i,i,-19
Cc1cc(Br)ccc1OCC(=O)NNC(=O)Cc1ccccc1,i,i,1.4,i,i,-7
COc1ccc(-c2ccc(/C=N/NC(=O)c3cccnc3)o2)c([N+](=O)[O-])c1,i,i,-2.3,i,i,16*
Cc1nnc(NCc2ccccc2)c2ccccc12,i,i,1.3,i,i,-4
CNC[C@@H](CC1CCCCC1)NC[C@H](CC(C)C)NCCc1cccc(C(F)(F)F)c1,i,i,-8.8*,i,9*,-30
Cc1ccc2[nH]c(=O)c(CN(Cc3ccccc3)C(=S)NCCCN(C)C)cc2c1,i,i,-4.7*,i,i,-18
Cc1ccc(N2CC(C(=O)OCC(=O)c3ccc[nH]3)CC2=O)cc1 (stereo unspecified),i,i,-0.26,i,i,-18
CC(C(=O)Nc1ccc2c(c1)OCCO2)N1Cc2ccccc2C1=O (stereo unspecified),i,i,0.59,i,i,-7
COC(CN1CCc2c(C)nc3c(C#N)cnn3c21)OC,i,i,0.55,i,i,6.3*
CN(C)NC1=CC(=[N+]2CCCC2)CC(C)(C)C1,i,i,0.42,i,i,-12
CC(=O)Nc1ccc(S(=O)(=O)N2CCSC2c2ccco2)cc1 (stereo unspecified),i,i,-0.07,i,i,-10
O=C(NCC1CCCO1)c1cccc(S(=O)(=O)Nc2ccc(SC(F)F)cc2)c1 (stereo unspecified),i,x,x,x,x,x
SMILES,KCNK3 block,KCNK9 block,Kir21 inh,KCNQ1 pot,KCNQ1 inh,hERG rescue
CCN(CC)Cc1ccccc1CNC(=O)c1cccc(S(=O)(=O)Nc2ccc3c(c2)OCO3)c1,-9.3*,x,x,x,x,x
O=C(NNS(=O)(=O)c1ccc([N+](=O)[O-])cc1)c1ccccc1,i,x,x,x,x,x
COc1cccc(N(CC(=O)NCCSCc2ccco2)S(=O)(=O)c2ccccc2)c1,i,i,0.36,i,i,-9
O=C(CSc1ccccc1F)NNC(=O)c1cncc(Br)c1,i,x,x,x,x,x
COc1ccc(CNC(C)CCc2ccccc2)cc1 (stereo unspecified),i,i,-6.3*,i,i,-11
COc1ccccc1C(=O)NCCC(=O)N(Cc1ccco1)Cc1cccs1,i,i,-4.2,i,i,-11
Cc1nc2ccccc2n1Cc1ccc(Cl)cc1,i,i,1.2,i,6*,-5
CC(C)OC(=O)CSc1nc(C(C)C)nc2ccccc12,i,i,-1.4,i,i,-13
COc1cc(CNCCc2c[nH]c3ccccc23)ccc1OCc1ccccc1F,i,i,-8.2*,i,i,-27
CCOCCCNCc1ccc(OC)cc1,i,i,1.4,i,i,-7
CCN(C(=O)CSc1nc2ccccc2[nH]1)C1CCS(=O)(=O)C1 (stereo unspecified),i,x,x,x,x,x
COc1ccc(C(=O)Nn2c(CC(C)C)nc3cc(Cl)ccc3c2=O)c(OC)c1,i,i,0.21,i,i,-10
O=C1CC(c2ccc(O)c(O)c2)Oc2c1ccc(O)c2O (stereo unspecified),i,x,x,x,x,x
O=C(CN1CCCC1)Nc1ccccc1Sc1ccccc1,i,i,-4.2*,i,i,-19
CCC1(CC)NC(=O)N(CC(=O)OCc2nc3cc(C(=O)OC)ccc3c(=O)[nH]2)C1=O,i,x,x,x,x,x
CC1=NN(S(=O)(=O)c2ccc(Cl)cc2Cl)C(=O)c2ccccc2O1,i,i,-4.8*,i,i,-13
COc1ccccc1-n1cnc2sc(C)c(C)c2c1=O,i,i,1.2,i,i,6.0*
CC1CN(S(=O)(=O)c2cccc(C(F)(F)F)c2)CC(C)O1 (stereo unspecified),i,i,-4.4*,i,i,-9
O=c1[nH]c(SCc2nc3ccccc3c(=O)n2-c2ccccc2C(F)(F)F)nc2ccccc12,i,-6.6*,-1.1,i,i,-13
Cc1ccc(NC(=O)c2cnn(-c3ccccc3)c2C)cc1,i,i,-0.82,i,i,-1
CC(C)Cc1ccc(C(=O)NCc2ccc3c(c2)OCO3)o1,i,i,-1.9,i,i,-9
CN(CC(=O)NCc1cccc(F)c1)C(=O)c1ccco1,i,i,1.6,i,i,6.5*
O=C(NC(=S)Nc1cc(C(F)(F)F)ccc1N1CCOCC1)c1ccco1,i,i,-0.28,i,i,5.7*
CCC(C(=O)Nc1ccncc1)c1ccccc1 (stereo unspecified),i,i,-0.42,i,i,-7
